Experimental data: ChEMBL document CHEMBL2150957, “Substrate-Selective Inhibition of Cyclooxygenase-2: Development and Evaluation of Achiral Profen Probes” (ACS Med Chem Lett, 2012)

How the values were obtained:
[1] = target: T1, Prostaglandin G/H synthase 2 (Mus musculus) (UniProt Q05769); assay: Inhibition of mouse COX2-mediated 2-arachidonoylglycerol oxygenation at 10 uM preincubated for 3 mins before 2-arachidonoylglycerol addition measured after 30 seconds relative to control
T1 sequence (whole entry): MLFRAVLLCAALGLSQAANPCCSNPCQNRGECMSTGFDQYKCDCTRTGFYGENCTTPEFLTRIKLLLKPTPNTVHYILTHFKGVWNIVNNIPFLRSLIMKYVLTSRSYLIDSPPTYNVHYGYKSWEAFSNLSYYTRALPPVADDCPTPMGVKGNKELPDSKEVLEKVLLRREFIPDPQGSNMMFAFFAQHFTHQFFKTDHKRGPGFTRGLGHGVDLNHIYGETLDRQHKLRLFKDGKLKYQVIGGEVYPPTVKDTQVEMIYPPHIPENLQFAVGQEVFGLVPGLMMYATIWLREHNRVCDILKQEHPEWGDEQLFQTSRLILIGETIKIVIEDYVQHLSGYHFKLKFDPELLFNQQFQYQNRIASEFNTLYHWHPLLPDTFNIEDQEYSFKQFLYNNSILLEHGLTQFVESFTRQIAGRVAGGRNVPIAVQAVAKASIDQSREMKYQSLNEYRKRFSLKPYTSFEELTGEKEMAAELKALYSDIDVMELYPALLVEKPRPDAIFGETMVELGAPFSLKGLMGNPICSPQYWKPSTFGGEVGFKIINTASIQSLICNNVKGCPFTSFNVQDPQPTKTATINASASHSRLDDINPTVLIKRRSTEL
How it was run: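 Purified murine COX-2 (40 nM) preincubated 3 min with inhibitor in DMSO, with a solvent control. 2-AG (5 μM) then added and reacted 30 s at 37 °C. Value is the maximum inhibition at 10 μM inhibitor. Mean ± standard deviation, n = 6.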

[2] = target: T1, Prostaglandin G/H synthase 2 (Mus musculus); assay: Inhibition of mouse COX2-mediated arachidonic acid oxygenation at 10 uM preincubated for 3 mins before […] measured after 30 seconds
How it was run: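 Purified murine COX-2 (40 nM) preincubated 3 min with inhibitor (10 μM) in DMSO, with a solvent control. Arachidonic acid (5 μM) then added and reacted 30 s at 37 °C. Percent inhibition of AA oxygenation. Mean ± standard deviation, n = 6.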

[3] = target: T1, Prostaglandin G/H synthase 2 (Mus musculus); assay: Inhibition of COX2-mediated arachidonic acid oxygenation in LPS/IFN-gamma-stimulated mouse RAW264.7 cells assessed as AA to PGE2/PGD2 conversion at 25 uM treated 2 hrs after LPS/IFN-gamma stimulation measured after 6 hrs; format: cell-based
How it was run: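 RAW 264.7 macrophages stimulated with lipopolysaccharide and interferon γ to generate endogenous AA and 2-AG. Inhibitor added to the medium at varying doses 2 h after stimulation. Medium collected 6 h after stimulation; prostaglandin levels quantified by LC-MS-MS.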

[4] = system: Plasma; assay: Metabolic stability of the compound in C57BL/6 mouse plasma assessed as parent compound level at 10 mg/kg, ip after 16 hrs; format: ADME, organism-based; set-up: dose 10 mg/kg, route intraperitoneal; conditions: in vivo
How it was run: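 Blood collected at 72 h, i.e. 16 h after the last injection. Plasma analysed for the dosed compound and, where applicable, its stereoinversion product (S)-flurbiprofen.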

[5] = Plasma concentration in C57BL/6 mouse at 10 mg/kg, ip after 2 hrs; format: ADME, organism-based; set-up: dose 10 mg/kg, route intraperitoneal
How it was run: (§1)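 Single i.p. injection in C57BL/6 mice. Blood sampled at 1, 2 and 4 h after dosing and plasma compound concentration measured. n = 3 at 1 h, 2 at 2 h, 3 at 4 h.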

[6] = Plasma concentration in C57BL/6 mouse at 10 mg/kg, ip after 1 hr; format: ADME, organism-based; set-up: dose 10 mg/kg, route intraperitoneal; how it was run: as §1
[7] = Plasma concentration in C57BL/6 mouse at 10 mg/kg, ip after 4 hrs; format: ADME, organism-based; set-up: dose 10 mg/kg, route intraperitoneal; how it was run: as §1

SMILES	Imax [1] [%]	inhibition [2] [%]	other results
COc1ccc2cc(C3(C(=O)O)CC3)ccc2c1	77	6	–
O=C(c1ccccc1)c1cccc(C2(C(=O)O)CC2)c1	75	10	–
COc1ccc2cc(C(C)(C)C(=O)O)ccc2c1	12	7	–
CC(C)(C(=O)O)c1ccc(-c2ccccc2)c(F)c1	–	5	inhibition [3]: 40%
CC(C)Cc1ccc(CC(=O)O)cc1	–	14	–
O=C(O)Cc1ccc(-c2ccccc2)c(F)c1 [DESMETHYLFLURBIPROFEN]	–	7	Stability [4]: Unstable; concentration at 2 h [5]: 50 µM; concentration at 1 h [6]: 68 µM; concentration at 4 h [7]: 6 µM
O=C(O)Cc1cccc(Oc2ccccc2)c1	68	24	–
CC(C)Cc1ccc(C(C)(C)C(=O)O)cc1	5	5	–
O=C(O)C1(c2cccc(Oc3ccccc3)c2)CC1	–	15	–
CC(C)(C(=O)O)c1cccc(Oc2ccccc2)c1	65	17	–

Now from value to compound, other results behind:

Imax [1] [%]	inhibition [2] [%]	SMILES	other results
45	10	CC(C)Cc1ccc(C2(C(=O)O)CC2)cc1	–
–	10	O=C(O)Cc1cccc(C(=O)c2ccccc2)c1	–
–	16	COc1ccc2cc(CC(=O)O)ccc2c1	–
87	0	O=C(O)C1(c2ccc(-c3ccccc3)c(F)c2)CC1	inhibition [3]: 55%
–	32	CC(C)(C(=O)O)c1cccc(C(=O)c2ccccc2)c1	–
